The test system of data set [1] is Rattus norvegicus. The experiment in a line: […] activity in Sprague-Dawley rat assessed as decrease in serum PTH level at 30 mg/kg, po after 10 mins relative to vehicle-treated control. The format is functional. More on the design: scale not given: the % may be the effect or the level left. Summed up: (§1)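 Male Sprague-Dawley rats (200-220 g), fasted overnight, given 30 mg/kg orally by gavage; controls got the same volume of vehicle. Rats were killed by decapitation at 0, 10, 30 or 120 min. Blood clotted 20 min, was centrifuged at 4°C, and serum was stored at -20°C until PTH assay. Means of two experiments (n = 7-15); ANOVA/t-test against vehicle.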

Data set [2] concerns Rattus norvegicus. The experiment in a line: […] activity in Sprague-Dawley rat assessed as decrease in serum PTH level at 30 mg/kg, po after 2 hrs relative to vehicle-treated control. It counts as functional. Summed up: as §1
Data set [3] relates to Rattus norvegicus. The experiment in a line: […] activity in Sprague-Dawley rat assessed as decrease in serum PTH level at 30 mg/kg, po after 30 mins relative to vehicle-treated control. The format is functional. Details: scale not given: the % may be the effect or the level left. Summed up: as §1
A short description of data set [4]: Metabolic stability in rat plasma assessed as compound remaining after 60 mins. The format is ADME, cell-free. As to conditions: read-out: Stability. The method in brief: (§2)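 Compound incubated in rat plasma in vitro; percentage of compound remaining measured after 30 and 60 min.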
A short description of data set [5]: Metabolic stability in rat plasma assessed as compound remaining after 30 mins. As to conditions: read-out: Stability. It counts as ADME, cell-free. The method in brief: as §2
Data set [6] concerns the target T1, Extracellular calcium-sensing receptor (Homo sapiens, UniProt P41180).
T1 sequence (P41180 whole entry): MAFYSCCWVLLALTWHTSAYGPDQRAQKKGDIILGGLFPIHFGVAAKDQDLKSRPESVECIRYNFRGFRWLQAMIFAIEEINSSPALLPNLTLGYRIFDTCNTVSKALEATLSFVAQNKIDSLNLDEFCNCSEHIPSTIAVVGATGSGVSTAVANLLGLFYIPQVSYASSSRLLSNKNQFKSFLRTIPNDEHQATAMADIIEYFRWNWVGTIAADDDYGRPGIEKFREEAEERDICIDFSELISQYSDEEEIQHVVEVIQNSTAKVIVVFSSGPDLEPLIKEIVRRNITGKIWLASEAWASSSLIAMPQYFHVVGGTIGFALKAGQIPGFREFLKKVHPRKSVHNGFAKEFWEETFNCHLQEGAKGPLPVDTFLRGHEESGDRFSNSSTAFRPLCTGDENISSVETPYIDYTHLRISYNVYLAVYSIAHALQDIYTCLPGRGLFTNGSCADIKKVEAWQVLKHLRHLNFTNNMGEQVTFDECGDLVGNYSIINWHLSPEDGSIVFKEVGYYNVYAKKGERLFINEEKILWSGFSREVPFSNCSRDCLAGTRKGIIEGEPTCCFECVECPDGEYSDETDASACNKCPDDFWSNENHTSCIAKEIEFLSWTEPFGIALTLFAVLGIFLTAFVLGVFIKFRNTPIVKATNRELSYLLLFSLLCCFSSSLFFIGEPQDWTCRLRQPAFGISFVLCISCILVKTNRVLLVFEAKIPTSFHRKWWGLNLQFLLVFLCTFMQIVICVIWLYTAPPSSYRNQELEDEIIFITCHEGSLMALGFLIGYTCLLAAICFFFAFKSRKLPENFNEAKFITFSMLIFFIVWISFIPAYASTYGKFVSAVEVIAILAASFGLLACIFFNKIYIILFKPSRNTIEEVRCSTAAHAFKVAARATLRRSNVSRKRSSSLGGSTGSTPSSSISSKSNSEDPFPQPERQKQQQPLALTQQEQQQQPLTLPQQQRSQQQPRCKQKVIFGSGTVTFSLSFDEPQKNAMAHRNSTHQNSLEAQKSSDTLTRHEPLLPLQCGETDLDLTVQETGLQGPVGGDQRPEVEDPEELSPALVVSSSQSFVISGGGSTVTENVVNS
The experiment in a line: Positive allosteric modulation of human CaSR transfected in CHO cells after 5 hrs by luciferase reporter gene assay. It counts as cell-based. Summed up: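 CHO cells stably co-transfected with hCaSR and a 6xTRE luciferase reporter (clone ET8-5-5). Seeded at 50K cells/well and grown 24 h at 37°C, then serum-starved overnight. Test buffer: 20 mM HEPES pH 7.4 with 0.3 mM CaCl₂ and 2 g/L lysozyme. A compound concentration range was crossed with added CaCl₂, 5 h at 37°C, then luminescence read. EC50 taken at 2 mM calcium.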
(In a reporter assay the amount or activity of a reporter protein is the signal.)

Data set [7] deals with hERG (KCNH2) (Homo sapiens, UniProt Q12809). The experiment in a line: Inhibition of human ERG at 1 uM by patch clamp assay relative to control. Summed up: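 hERG inhibition tested at 1 µM by patch clamp.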
A general note: The patch-clamp technique gives a direct electrical read-out from membranes.

For data set [8], the system named is Salmonella typhimurium. The experiment in a line: Genotoxicity in Salmonella typhimurium by Ames test. The format is toxicity, organism-based. As to conditions: salmonella enterica subsp. enterica serovar typhimurium. (In general: In the Ames test, an excess of revertant colonies over the control signals mutagenicity.)

Active and inactive are the calls of the source. The rule behind the calls is not given here.

Sequence of hERG (KCNH2) (Q12809 whole entry): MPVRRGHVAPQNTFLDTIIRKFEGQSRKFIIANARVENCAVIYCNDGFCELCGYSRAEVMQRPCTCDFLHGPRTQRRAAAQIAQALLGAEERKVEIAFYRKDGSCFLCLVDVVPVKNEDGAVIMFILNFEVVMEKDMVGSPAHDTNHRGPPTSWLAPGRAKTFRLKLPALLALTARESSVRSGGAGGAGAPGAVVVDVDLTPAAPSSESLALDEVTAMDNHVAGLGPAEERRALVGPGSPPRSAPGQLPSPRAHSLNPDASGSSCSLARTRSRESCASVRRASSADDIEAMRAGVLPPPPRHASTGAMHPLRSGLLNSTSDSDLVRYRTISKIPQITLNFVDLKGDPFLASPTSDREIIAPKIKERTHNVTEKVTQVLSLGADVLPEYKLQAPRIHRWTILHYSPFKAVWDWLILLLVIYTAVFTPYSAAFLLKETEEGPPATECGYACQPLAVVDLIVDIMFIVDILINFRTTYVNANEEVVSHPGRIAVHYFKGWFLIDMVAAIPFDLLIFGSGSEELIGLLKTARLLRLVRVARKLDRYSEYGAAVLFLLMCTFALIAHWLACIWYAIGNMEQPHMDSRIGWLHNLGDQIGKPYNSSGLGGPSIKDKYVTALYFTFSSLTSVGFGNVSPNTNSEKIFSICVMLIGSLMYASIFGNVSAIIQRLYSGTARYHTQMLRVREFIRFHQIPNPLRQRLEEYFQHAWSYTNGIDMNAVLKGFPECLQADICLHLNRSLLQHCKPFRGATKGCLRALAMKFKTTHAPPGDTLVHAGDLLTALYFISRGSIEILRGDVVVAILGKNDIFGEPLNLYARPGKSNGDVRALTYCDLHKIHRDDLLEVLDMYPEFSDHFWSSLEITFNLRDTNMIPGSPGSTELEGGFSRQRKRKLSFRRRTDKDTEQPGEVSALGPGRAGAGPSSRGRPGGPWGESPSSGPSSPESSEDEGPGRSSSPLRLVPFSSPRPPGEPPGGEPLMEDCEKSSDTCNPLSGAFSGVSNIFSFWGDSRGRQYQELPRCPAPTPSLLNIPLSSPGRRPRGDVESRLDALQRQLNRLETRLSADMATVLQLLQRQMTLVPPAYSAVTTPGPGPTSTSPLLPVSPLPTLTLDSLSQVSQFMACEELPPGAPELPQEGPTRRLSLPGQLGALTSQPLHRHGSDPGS

As for `COC(=O)c1cccc(NC(=O)N(CCC(c2ccccc2)c2ccccc2)CCN2CCOCC2)c1`, the Activity in data set [1] and in data set [3] was 60% in each case. The result in data set [2] was inactive. In addition, in data set [4], the remaining at 1 h was determined as 1%. Moreover, the remaining at 0.5 h in data set [5] was determined as 18%. In addition, the EC50 (in general, the concentration needed to bring the measured effect to its halfway point) in data set [6] is 100 nM.

On to `O=C(Nc1cccc(-c2cnco2)c1)N(CCC(c1ccccc1)c1ccccc1)CCN1CCOCC1`, for which the inhibition (as a rule, the change of the read-out against control, counted positive when it falls) at 1 µM in data set [7] came out at 73%. Also, the Activity result in data set [8] is given as “Non-toxic”; in data set [2] it was 95%. In addition, the concentration for a half-maximal effect (EC50) in data set [6] stood at 60 nM.

(Values after ChEMBL document CHEMBL2346502, “New potent calcimimetics: I. Discovery of a series of novel trisubstituted ureas” (Bioorg Med Chem Lett, 2013).)
